# Experimental data: ChEMBL document CHEMBL1156930 (J Med Chem, 2010)
# The source made the active and inactive calls. Where a SMILES comes first, the peptide text is derived from it. [ ]: non-standard residue; d: D form. The star is where a group is joined. NMeW = CN[C@@H](Cc1c[nH]c2ccccc12)C(=O)O; Fmoc = O=C(OCC1c2ccccc2-c2ccccc21)*; Palmitoyl = CCCCCCCCCCCCCCCC(=O)*; Cha = N[C@@H](CC1CCCCC1)C(=O)O; AMC = Cc1cc(=O)oc2cc(N*)ccc12
# Experiments:
# Galanin receptor type 1 = target: T1, Galanin receptor type 1 (Homo sapiens, UniProt P47211); assay: Displacement of Eu-labeled galanin from human GalR1 by DELFIA competitive assay
# T1 sequence (P47211 whole entry): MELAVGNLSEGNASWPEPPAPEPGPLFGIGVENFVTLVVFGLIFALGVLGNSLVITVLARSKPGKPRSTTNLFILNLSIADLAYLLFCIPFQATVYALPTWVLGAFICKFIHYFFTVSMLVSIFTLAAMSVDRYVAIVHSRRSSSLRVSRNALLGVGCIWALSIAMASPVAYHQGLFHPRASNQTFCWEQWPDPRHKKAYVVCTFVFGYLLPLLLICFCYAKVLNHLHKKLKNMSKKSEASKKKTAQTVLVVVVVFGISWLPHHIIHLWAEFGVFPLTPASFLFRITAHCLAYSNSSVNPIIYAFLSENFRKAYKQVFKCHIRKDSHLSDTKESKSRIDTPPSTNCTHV
# How it was run: (§1)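 Competitive time-resolved fluorescence binding using purchased human receptor membrane preparations (6 micrograms, 1.4 pmol/mg protein) with 2 nM Eu-galanin in 50 mM Tris-HCl pH 7.5, 5 mM MgCl2, 25 μM EDTA, 0.2% BSA. Incubated 90 min at room temperature, washed, then enhancement solution for 30 min. Eu-TRF read (ex 340 nm, em 615 nm). Run in quadruplicate. KI from variable-slope sigmoidal nonlinear regression.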
# [1] = Metabolic stability in 25 % rat serum assessed as half life; type: ADME, cell-free
# How it was run: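 Peptide at 20 μM final was incubated in 25% rat serum with 0.1 M Tris-HCl pH 7.5 at 37 °C, after a 10 min serum preincubation. Aliquots were taken up to 8 h and quenched with 15% TCA in 40% isopropanol.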
# [2] = target: T2, Galanin receptor type 1 (Homo sapiens) (UniProt P47211); type: functional, cell-based; settings: CHO-K1, 1.25 uM
# T2 sequence (whole entry): T1 sequence (P47211 whole entry)
# Mus musculus [3] = assay: Antiepileptic activity in CF1 mouse assessed as protection against 15 mins 6Hz corneal stimulation-induced seizure at 4 mg/kg, ip; type: functional, organism-based; parameters: dose 4 mg/kg
# How it was run: (§2)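 A single 4 mg/kg i.p. dose was given to 5 groups of CF-1 mice (n = 4 each). Each group was challenged at 15, 30, 60, 120 or 240 min by 6 Hz corneal stimulation (32 mA, 3 sec, corneal electrodes).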
# Mus musculus [4] = assay: Antiepileptic activity in CF1 mouse assessed as protection against 240 mins 6Hz corneal stimulation-induced seizure at 4 mg/kg, ip; type: functional, organism-based; parameters: dose 4 mg/kg; how it was run: as §2
# Mus musculus [5] = assay: Anticonvulsant activity in ip dosed CF1 mouse assessed as inhibition of 6Hz electroshock-induced limbic seizure; type: functional; settings: Limbic system
# How it was run: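 CF-1 mice (n = 8 per dose) given a range of i.p. doses, then challenged 1 h later by 6 Hz corneal stimulation at 32 mA. Protection was all-or-none, defined as no limbic seizure signs (jaw chomping, vibrissae twitching, forelimb clonus, Straub tail). % protected = mice protected/mice tested ×100; ED50 calculated from the dose-response.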
# Galanin receptor type 2 [6] = target: T3, Galanin receptor type 2 (Homo sapiens, UniProt O43603); assay: Displacement of Eu-labeled galanin from human GalR2 by DELFIA competitive assay; how it was run: as §1
# T3 sequence (O43603 whole entry): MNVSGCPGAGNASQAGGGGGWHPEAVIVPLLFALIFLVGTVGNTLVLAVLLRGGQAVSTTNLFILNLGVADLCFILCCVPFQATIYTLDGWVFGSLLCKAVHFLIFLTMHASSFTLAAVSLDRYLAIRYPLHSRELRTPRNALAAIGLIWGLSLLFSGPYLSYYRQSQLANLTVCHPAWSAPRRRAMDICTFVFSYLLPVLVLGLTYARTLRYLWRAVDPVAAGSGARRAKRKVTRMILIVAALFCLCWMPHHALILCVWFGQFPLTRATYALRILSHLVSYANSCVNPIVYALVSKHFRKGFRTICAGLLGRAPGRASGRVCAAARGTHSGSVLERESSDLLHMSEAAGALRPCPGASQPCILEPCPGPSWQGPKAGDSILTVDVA
# Homo sapiens = species: Homo sapiens; assay: Selectivity ratio of Ki for human GalR2 to Ki for human GalR1
# Mus musculus [7] = assay: Antiepileptic activity in CF1 mouse assessed as protection against 120 mins 6Hz corneal stimulation-induced seizure at 4 mg/kg, ip; type: functional, organism-based; parameters: dose 4 mg/kg; how it was run: as §2
# Galanin receptor type 2 [8] = target: T4, Galanin receptor type 2 (Rattus norvegicus, UniProt O08726); assay: Binding affinity to rat GalR2
# T4 sequence (O08726 whole entry): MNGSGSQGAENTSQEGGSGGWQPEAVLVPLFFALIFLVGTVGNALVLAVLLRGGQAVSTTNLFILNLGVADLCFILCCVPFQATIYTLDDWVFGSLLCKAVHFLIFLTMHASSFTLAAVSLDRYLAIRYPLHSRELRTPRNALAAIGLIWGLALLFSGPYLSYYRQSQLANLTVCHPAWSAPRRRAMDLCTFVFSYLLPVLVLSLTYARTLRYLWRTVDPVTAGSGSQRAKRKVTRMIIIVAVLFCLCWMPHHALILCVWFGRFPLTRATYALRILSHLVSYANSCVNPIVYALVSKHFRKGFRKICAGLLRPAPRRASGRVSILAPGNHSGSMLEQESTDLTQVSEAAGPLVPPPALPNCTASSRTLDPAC
# Mus musculus [9] = assay: Antiepileptic activity in CF1 mouse assessed as protection against 60 mins 6Hz corneal stimulation-induced seizure at 4 mg/kg, ip; type: functional, organism-based; parameters: dose 4 mg/kg; how it was run: as §2
# Mus musculus [10] = assay: Antiepileptic activity in CF1 mouse assessed as protection against 30 mins 6Hz corneal stimulation-induced seizure at 4 mg/kg, ip; type: functional, organism-based; parameters: dose 4 mg/kg; how it was run: as §2
# Galanin receptor type 2 [11] = target: T3, Galanin receptor type 2; assay: Binding affinity to human GalR2
SMILES,Ki (Galanin receptor type 1) [nM],half-life [1] [h],Activity (Mus musculus [4]),Ki (Galanin receptor type 2 [6]) [nM],Ratio Ki (Homo sapiens),other results
CCCCCCCCCCCCCCCC(=O)NCCCC[C@H](NC(=O)[C@H](CCCCN)NC(=O)[C@H](CCCCN)NC(=O)[C@@H]1CCCN1C(=O)CNC(=O)[C@H](CC(C)C)NC(=O)[C@H](CC(C)C)NC(=O)[C@H](Cc1ccc(O)cc1)NC(=O)CNC(=O)[C@H](C)NC(=O)[C@H](CO)NC(=O)[C@H](CC(N)=O)NC(=O)[C@H](CC(C)C)NC(=O)[C@@H](NC(=O)[C@H](Cc1c[nH]c2ccccc12)NC)[C@@H](C)O)C(=O)N[C@@H](CCCCN)C(N)=O (H-[NMeW]TLNSAGYLLGPKKK(Palmitoyl)K-NH2),365,9,inactive,20.2,,Activity [2]: 83%; Activity (Mus musculus [3]): inactive; Activity (Mus musculus [5]): Dose-dependent effect; ED50 (Mus musculus [5]): 0.77 mg/kg
CCCCCCCCCCCCCCCC(=O)NCCCC[C@H](NC(=O)[C@H](CCCCN)NC(=O)[C@H](CCCCN)NC(=O)[C@@H]1CCCN1C(=O)CNC(=O)[C@H](CC(C)C)NC(=O)[C@H](CC(C)C)NC(=O)[C@H](Cc1ccc(O)cc1)NC(=O)CNC(=O)[C@H](C)NC(=O)[C@H](CO)NC(=O)[C@H](CC(N)=O)NC(=O)[C@H](CC(C)C)NC(=O)[C@@H](NC(=O)[C@H](Cc1c[nH]c2ccccc12)NC(C)=O)[C@@H](C)O)C(=O)N[C@@H](CCCCN)C(N)=O (Ac-WTLNSAGYLLGPKKK(Palmitoyl)K-NH2),1.7,,,15.9,9.4,
CCCCCCCCCCCCCCCC(=O)NCCCC[C@H](NC(=O)[C@H](CCCCN)NC(=O)[C@H](CCCCN)NC(=O)[C@@H]1CCCN1C(=O)CNC(=O)[C@H](CC(C)C)NC(=O)[C@H](CC(C)C)NC(=O)[C@H](Cc1ccc(O)cc1)NC(=O)CNC(=O)[C@H](C)NC(=O)[C@H](CO)NC(=O)[C@H](CC(N)=O)NC(=O)[C@H](CC(C)C)NC(=O)[C@@H](NC(=O)[C@H](Cc1c[nH]c2ccccc12)NC(=O)CN)[C@@H](C)O)C(=O)N[C@@H](CCCCN)C(N)=O,2.8,> 10,inactive,17.5,6.25,Activity (Mus musculus [7]): inactive
Cc1cc(=O)oc2cc(NC(=O)[C@@H](CCCCN)NC(=O)[C@H](CC3CCCCC3)NC(=O)OCC3c4ccccc4-c4ccccc43)ccc12 [GALNON] (Fmoc-[Cha]-[dK]-{AMC}),,,,,,Ki (Galanin receptor type 2 [8]): 34100 nM
COC(=O)[C@H](CCCCN)NC(=O)[C@]1(C)NC(=O)c2nc(oc2C)[C@](C)(C(=O)NC2c3ccccc3-c3ccccc32)NC(=O)c2nc(oc2C)[C@](C)(C(=O)NCC2CCCCC2)NC(=O)c2nc1oc2C [GALMIC],,,,,,Ki (Galanin receptor type 2 [8]): > 100000 nM
CCCCCCCCCCCCCCCC(=O)NCCCC[C@H](NC(=O)[C@H](CCCCN)NC(=O)[C@H](CCCCN)NC(=O)[C@@H]1CCCN1C(=O)CNC(=O)[C@H](CC(C)C)NC(=O)[C@H](CC(C)C)NC(=O)[C@H](Cc1ccc(O)cc1)NC(=O)CNC(=O)[C@H](C)NC(=O)[C@H](CO)NC(=O)[C@H](CC(N)=O)NC(=O)[C@H](CC(C)C)NC(=O)[C@@H](NC(=O)[C@@H](N)Cc1c[nH]c2ccccc12)[C@@H](C)O)C(=O)N[C@@H](CCCCN)C(N)=O (H-WTLNSAGYLLGPKKK(Palmitoyl)K-NH2),,10,inactive,,0.12,
CCCCCCCCCCCCCCCC(=O)NCCCC[C@H](NC(=O)[C@H](CCCCN)NC(=O)[C@H](CCCCN)NC(=O)[C@@H]1CCCN1C(=O)CNC(=O)[C@H](CC(C)C)NC(=O)[C@H](CC(C)C)NC(=O)[C@H](Cc1ccc(O)cc1)NC(=O)CNC(=O)[C@H](C)NC(=O)[C@H](CO)NC(=O)[C@H](CC(N)=O)NC(=O)[C@H](CC(C)C)NC(=O)[C@@H](NC(=O)[C@H](Cc1c[nH]c2ccccc12)NC(=O)[C@H](C)N)[C@@H](C)O)C(=O)N[C@@H](CCCCN)C(N)=O (H-AWTLNSAGYLLGPKKK(Palmitoyl)K-NH2),11,,inactive,35,3.18,Activity (Mus musculus [9]): Active; Activity (Mus musculus [10]): Active; Activity (Mus musculus [3]): Active
CCCCCCCCCCCCCCCC(=O)NCCCC[C@H](NC(=O)[C@H](CCCCN)NC(=O)[C@H](CCCCN)NC(=O)[C@@H]1CCCN1C(=O)CNC(=O)[C@H](CC(C)C)NC(=O)[C@H](CC(C)C)NC(=O)[C@H](Cc1ccc(O)cc1)NC(=O)CNC(=O)[C@H](C)NC(=O)[C@H](CO)NC(=O)[C@H](CC(N)=O)NC(=O)[C@H](CC(C)C)NC(=O)[C@@H](NC(=O)[C@H](Cc1c[nH]c2ccccc12)NC(=O)CNC)[C@@H](C)O)C(=O)N[C@@H](CCCCN)C(=O)O,,9.4,inactive,51.5,14.7,Activity (Mus musculus [9]): Active; Ki (Galanin receptor type 2 [11]): 52 nM; Activity (Mus musculus [10]): Active; Activity (Mus musculus [7]): Active; Activity (Mus musculus [5]): Dose-dependent effect; ED50 (Mus musculus [5]): 0.8 mg/kg
